The source of these data is ChEMBL document CHEMBL1127480, “Evaluation of a vitamin-cloaking strategy for oligopeptide therapeutics: biotinylated HIV-1 protease inhibitors” (J Med Chem, 1994).

Test [1] addresses Human immunodeficiency virus type 1 protease (Human immunodeficiency virus 1, UniProt Q72874). The experiment in a line: In vitro inhibitory activity against […].
Test [2] has as its system CV-1. Kind of test: Inhibition of p24 expression was measured at 1 uM using vVK/CV-1 assay. It is filed as functional, Cercopithecidae. Conditions: Chlorocebus aethiops.
Test [3] in a line: Inhibition of p24 expression in HIVD34-infected PBMC assay on day 4 at concentration of 1 nM. It is filed as functional. Conditions: Homo sapiens, 96 h.
A short description of test [4]: Inhibition of viral RNA in HIVD34-infected PBMC assay on day 4 at concentration of 1 nM. It is filed as functional. Conditions: Homo sapiens, 96 h.
The nature of test [5]: Inhibition of viral RNA in HIVD34-infected PBMC assay on day 4 at a concentration of 100 nM. It is filed as functional. The note with it: Homo sapiens, 96 h.
Test [6] in a line: Inhibition of p24 expression in HIVD34-infected PBMC assay on day 4 at concentration of 100 nM. It is filed as functional. The note with it: Homo sapiens, 96 h.
Test [7] is described as follows: Inhibition of viral RNA in HIVD34-infected PBMC assay on day 4 at concentration of 10 nM. In kind it is functional. Conditions: Homo sapiens, 96 h.
The nature of test [8]: Inhibition of p24 expression in HIVD34-infected PBMC assay on day 4 at concentration of 10 nM. In kind it is functional. The note with it: Homo sapiens, 96 h.
The nature of test [9]: Inhibition of p24 expression in HIVD34-infected PBMC assay on day 4 at concentration of 4 nM. It is filed as functional. Conditions: Homo sapiens, 96 h.
Test [10] can be described thus: Inhibition of viral RNA in HIVD34-infected PBMC assay on day 4 at concentration of 4 nM. It is filed as functional. Conditions: Homo sapiens, 96 h.
Test [11] is described as follows: Inhibition of p24 expression in HIVD34-infected PBMC assay on day 4 at concentration of 40 nM. In kind it is functional. The note with it: Homo sapiens, 96 h.
A short description of test [12]: Inhibition of viral RNA in HIVD34-infected PBMC assay on day 4 at concentration of 40 nM. It is filed as functional. Conditions: Homo sapiens, 96 h.
A short description of test [13]: Inhibition of p24 expression in PBMC assay on day 4 at concentration of 100 nM. It is filed as functional. The note with it: Homo sapiens, 96 h.
The subject of test [14] is Caco-2. Kind of test: Effect on the apical to basolateral transport of [3H]biotin in caco-2-cell monolayer. It is filed as functional, Homo sapiens. The method in brief: (§1)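 Caco-2 monolayers (passage 25) on Transwell inserts, equilibrated 30 min in HBSS with 25 mM glucose, 10 mM Hepes pH 7.35 at 37 °C. Apical side given 10 nM [3H]biotin alone or with 300 μM unlabeled biotin or conjugate (final MeOH 1–5%). Basolateral samples taken over time; [3H]mannitol integrity marker; Student's t-test; triplicate determinations.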
(Caco-2 monolayers are a common model of the intestinal barrier.)

The nature of test [15]: Inhibition of viral RNA in PBMC assay on day 4 at concentration of 100 nM. In kind it is functional. The note with it: Homo sapiens, 96 h.
Test [16] relates to Caco-2. The experiment in a line: % control value in caco-2-cell monolayer. It is filed as functional, Homo sapiens. Set-up: concentration or dose not given beside the values. A digest of the protocol: as §1
The nature of test [17]: p24 expression was measured by PBMC assay on day 4 at concentration of 1 nM. It is filed as functional. The note with it: Homo sapiens, 96 h.
A short description of test [18]: p24 expression was measured by PBMC assay on day 4 at concentration of 10 nM. It is filed as functional. Conditions: Homo sapiens, 96 h.
The test system of test [19] is CV-1. The experiment in a line: Inhibition of p24 expression was measured at 1 uM using vaccinia virus vVK/CV-1 assay; Inactive. The note with it: Cercopithecidae. In kind it is functional, cell-based.
Test [20] concerns CV-1. Kind of test: Inhibition of p24 expression was measured at 1 uM using vVK/CV-1 assay; Inactive. It is filed as functional, cell-based. Conditions: Cercopithecidae.

The structures appear in SMILES notation. Activity calls are given as the source filed them. The rule behind the calls is not given here.

In the case of `CC[C@@H](C)[C@H](NC(=O)[C@H](C(C)C)[C@@H](O)[C@H](O)[C@H](CC1CCCCC1)NC(=O)c1ccccc1SCCCCC[C@@H]1SCC2NC(=O)NC21)C(=O)NCc1ccccn1` (some centres undefined), affinity in test [1] was put at a Ki of 53 nM.

Turning to `CC[C@@H](C)[C@H](NC(=O)[C@H](C(C)C)[C@@H](O)[C@H](O)[C@H](CC1CCCCC1)NC(=O)c1ccccc1SCCCCC[C@@H]1SCC2NC(=O)NC21)C(=O)NCCc1scnc1C` (some centres undefined), at 1 µM the inhibition in [2] was 34%. The same molecule returned a Ki in test [1] of 4 nM.

Consider `CC[C@H](C)[C@H](NC(=O)[C@H](C(C)C)[C@@H](O)[C@H](O)[C@H](CC1CCCCC1)NC(=O)[C@H](Cc1c[nH]cn1)NC(=O)COc1cccc2ccccc12)C(=O)NCc1ccccn1`, for which the inhibition at 0.001 µM in [3] stood at 38%; in test [4], 30%. For the same molecule, the inhibition at 0.1 µM in test [5] was determined as 98%; in test [6] it was 95%. In addition, the values for the inhibition at 0.01 µM in [7] and in test [8] were 80% and 82%, respectively. This molecule also showed an inhibition at 1 µM in [2] of over 80%. The same molecule had an inhibitory constant (Ki) in [1] of under 1 nM.

For the molecule `Cc1cn([C@H]2C[C@H](N=[N+]=[N-])[C@@H](CO)O2)c(=O)[nH]c1=O` [ZIDOVUDINE], the inhibition at 0.004 µM in test [9] stood at 2%; in test [10] it was 0%. In addition, the results for the inhibition at 0.04 µM in test [11] and in test [12] were 81% and 90%, respectively.

`CC[C@@H](C)[C@H](NC(=O)[C@H](C(C)C)[C@@H](O)[C@H](O)[C@H](CC1CCCCC1)NC(=O)[C@@H](NC(=O)CCCC[C@H]1SC[C@H]2NC(=O)NC21)C(C)C)C(=O)NCc1ccccn1` (some centres undefined): the inhibition at 0.001 µM in test [3] was determined as 7%; in test [4], 18%. The results for the inhibition at 0.1 µM in test [13] and in [15] were 89% and 69%, respectively. Further, the Transport in test [14] is reported as 22.7 pM min-1 (mg of protein)-1. Besides, the inhibition at 0.01 µM in test [7] is 22%; in test [8] it was 11%. Besides, in [2], testing at 1 µM gave an inhibition of 26%. In addition, the Control in [16] was 122%. The Ki in test [1] was under 4 nM.

Consider `CC[C@@H](C)[C@H](NC(=O)[C@H](C(C)C)[C@@H](O)[C@H](O)[C@H](CC1CCCCC1)NC(=O)CCCC[C@@H]1SCC2NC(=O)NC21)C(=O)NCCc1scnc1C` (some centres undefined), for which the inhibition at 1 µM in test [2] was 15%. In addition, the affinity in [1] corresponds to a Ki of 130 nM.

With `CC[C@@H](C)[C@H](NC(=O)[C@H](C(C)C)[C@@H](O)[C@H](O)[C@H](CC1CCCCC1)NC(=O)c1ccccc1OCCCCC[C@@H]1SC[C@H]2NC(=O)N[C@@H]12)C(=O)NCc1ccccn1`, the inhibition at 0.1 µM in test [13] came out at 83%; in test [15], 17%. In addition, in test [14], the Transport is given as 15.8 pM min-1 (mg of protein)-1. Besides, the inhibition at 0.001 µM came out at 15% in test [4] and 2% in test [17]. Moreover, the results for the inhibition at 0.01 µM in test [7] and in test [18] were 10% and 5%, respectively. Further, 1 µM produced 24% inhibition in test [2]. In test [16], this molecule displayed a Control of 85%. Besides, in test [1], the Ki was determined as 10 nM.

Consider `CC[C@@H](C)[C@@H](CNC(=O)CCCC[C@@H]1SC[C@@H]2NC(=O)NC21)NC(=O)[C@H](C(C)C)[C@@H](O)[C@H](O)[C@H](CC1CCCCC1)NC(=O)c1ccccc1OCCOc1ccccc1` (some centres undefined), for which the inhibition result in [19] is “inactive”. In addition, the Ki in test [1] was over 100 nM.

With `O=C(O)CCCC[C@@H]1SC[C@@H]2NC(=O)N[C@@H]21` [BIOTIN], the Transport in test [14] is given as 0 pM min-1 (mg of protein)-1. For the same molecule, the Control in test [16] is listed as 0%.

In the case of `CC[C@@H](C)[C@H](NC(=O)[C@H](C(C)C)[C@@H](O)[C@H](O)[C@H](CC1CCCCC1)NC(=O)CCCC[C@@H]1SCC2NC(=O)N[C@@H]21)C(=O)NCc1ccccn1` (some centres undefined), in [14], the Transport was 24.1 pM min-1 (mg of protein)-1. In test [2], the inhibition at 1 µM turned out to be 9%. This molecule also returned a Control in [16] of 129%. Moreover, the Ki in test [1] came to 45 nM.

With `CC[C@@H](C)[C@H](NC(=O)[C@H](C(C)C)[C@@H](O)[C@H](O)[C@H](CC1CCCCC1)NC(=O)CCCCCNC(=O)CCCC[C@@H]1SCC2NC(=O)N[C@@H]21)C(=O)NCc1ccccn1` (some centres undefined), the Transport in test [14] was 20.6 pM min-1 (mg of protein)-1. Further, the inhibition entry in [20] was “inactive”. Further, the Control in test [16] amounted to 111%. In test [1], this molecule came in with a Ki of 20 nM.

Usually Ki stands for a dissociation constant, usually derived from enzyme kinetics or from competition with a known ligand. As a reminder, the inhibition is how much of the control response was suppressed.
